Consider ten molecules from ChEMBL document CHEMBL1165883, “Synthesis, evaluation and computational studies on a series of acetophenone based 1-(aryloxypropyl)-4-(chloroaryl) piperazines as potential atypical antipsychotics” (2010).

Calls of active or inactive are those of the source. No cut-off for these calls is given here.

Experiment [1] concerns Mus musculus. In words: Antipsychotic activity in ip dosed albino lyka mouse assessed as reversal of apomorphine-induced mesh climbing response administered 10 mins prior to apomorphine challenge after 10 to 30 mins. The experiment is classed as functional. The procedure, abridged: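 Mice of either sex (26–38 g), six per group, habituated singly in a wire-mesh cage (13 cm diameter, 14 cm high). Compound, saline (control) or clozapine (positive control) given ip; apomorphine 2.5 mg kg^-1 ip 10 min later. Climbing was scored over 60 s in the mesh cage at 10, 15, 20, 25 and 30 min: 1 = one–three paws on mesh, 2 = all four. Three titrated dose levels.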

For experiment [2], the system named is Mus musculus. In words: Antipsychotic activity in ip dosed albino lyka mouse assessed as reversal of apomorphine-induced stereotype response administered 10 mins prior to apomorphine challenge after 10 to 30 mins. The experiment is classed as functional. The procedure, abridged:
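Mice of either sex (26–38 g) received vehicle, compound or clozapine (positive control), then apomorphine 2.5 mg kg^-1 after 10 min. Stereotypy was scored over 60 s in an inverted 500 ml beaker at 10, 15, 20, 25 and 30 min post-apomorphine: 1 = rearing, sniffing or grooming; 2 = licking or biting. Three dose levels, chosen by initial titration.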

As to `CC(=O)c1ccc(OCCCN2CCN(C(=O)c3ccc(Cl)cc3)CC2)cc1`, the ED50 entry with Mus musculus [1] was “inactive”. The result in the experiment with Mus musculus [2] was Active.
In the case of `CC(=O)c1ccc(OCCCN2CCN(Cc3ccccc3Cl)CC2)cc1`, the ED50 with Mus musculus [1] was determined as 23 mg/kg.
On to `Clc1ccccc1CN1CCN(Cc2ccccc2Cl)CC1`, for which the ED50 with Mus musculus [1] was determined as 7.2 mg/kg. Besides, the Activity with Mus musculus [2] stood at 0.86.
On to `CC(=O)c1ccccc1OCCCN1CCN(Cc2ccc(Cl)cc2)CC1`, for which the ED50 in the experiment with Mus musculus [1] is 10 mg/kg.
`Clc1ccc(CN2CCN(Cc3ccc(Cl)cc3)CC2)cc1`: in the experiment with Mus musculus [1], the ED50 was determined as 10.5 mg/kg. Further, the Activity in the experiment with Mus musculus [2] is reported as 1.02.
On the same counts, the results for `CC(=O)c1ccccc1OCCCN1CCN(C(=O)c2ccccc2Cl)CC1` are “inactive” and “Active”.
On the same counts, the results for `CC(=O)c1ccc(OCCCN2CCN(C(=O)c3ccccc3Cl)CC2)cc1` are “inactive” and “Active”.
For `CC(=O)c1ccccc1OCCCN1CCN(Cc2ccccc2Cl)CC1`, the ED50 with Mus musculus [1] came out at 10.5 mg/kg.
Consider `CC(=O)c1ccccc1OCCCN1CCN(C(=O)c2ccc(Cl)cc2)CC1`, for which the ED50 result with Mus musculus [1] was “inactive”. Also, in the experiment on Mus musculus [2], the outcome was Active.
In the case of `CC(=O)c1ccc(OCCCN2CCN(Cc3ccc(Cl)cc3)CC2)cc1`, in the experiment with Mus musculus [1], the ED50 was 50 mg/kg.

A word on the ED50: it is the midpoint of the dose-response relation.
